Experimental data from publication PMC10840928 (Chemistry (Weinheim an der Bergstrasse, Germany), 2023).

Columns and labels:
Aβ42 peptide = Aβ42 peptide (Homo sapiens, UniProt P05067); assay: In vitro Aβ42 aggregation monitoring; assay type: binding; conditions: 25 μM peptide, 5 μM probe, 37 °C, 0-40 h
[1] = target: Aβ42 oligomers and fibrils (Homo sapiens, UniProt P05067); assay: Fluorescence turn-on with Aβ42 fibrils and oligomers; assay type: binding; conditions: 5 μM compound, 25 μM Aβ42 species, PBS; for maximum emission wavelength in the presence of Aβ aggregates: for DCM-OH-2-MT the LE peak; for fluorescence turn-on effect with Aβ aggregates: excitation 470 nm
Aβ42 oligomers and fibrils, sequence (P05067 672-713 limits assumed): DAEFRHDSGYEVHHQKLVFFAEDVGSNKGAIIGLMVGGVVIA

[2] = target: Aβ aggregates in 5xFAD mouse brain sections (Homo sapiens, UniProt P05067); assay: Histological staining of 5xFAD mouse brain sections, colocalization with ThS; conditions: 9-month-old 5xFAD brain sections, 10 μM compound, 2.5 μM ThS
Aβ aggregates in 5xFAD mouse brain sections, sequence (P05067 672-711 limits assumed): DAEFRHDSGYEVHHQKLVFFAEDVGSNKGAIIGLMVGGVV

[3] = Job's plot analysis of Cu; assay type: physicochemical; conditions: PBS pH 7.4, total 30 μM
Method in brief: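 Test compound and Cu(II) mixed in PBS pH 7.4, Cu from 0 to 100 mol %, combined concentration fixed at 30 μM. Equilibrated at least 5 min at room temperature. UV-vis spectra recorded, and stoichiometry read from the break point of the plot versus Cu mole fraction.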

[4] = system: Aβ aggregates in 5xFAD mice; assay: Real-time in vivo NIR fluorescence imaging; parameters: species or system mouse; conditions: 5 mg/kg
[5] = pKa by UV-vis spectrophotometric titration; assay type: physicochemical; conditions: pH 3-11, I = 0.1 M NaCl
Method in brief: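 About 20 μM test compound in 0.1 M NaCl titrated with small aliquots of 0.2 M NaOH, from low to high pH (3–11). Run at room temperature under moist N2 flow until spectra stopped changing, giving about 30 UV-vis spectra per compound. Constants fitted with HypSpec. Largest pKa assigned to the phenol O-H.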

[6] = Viscosity sensitivity measurement; assay type: physicochemical; conditions: 10 μM, ethylene glycol/glycerol mixtures
Method in brief: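 Mixed until no layering, then fluorescence intensity recorded. log I plotted against log η and fitted by linear regression (log I = x log η + A). Slope x taken as sensitivity.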

[7] = system: mouse neuroblastoma (N2A) cells; assay: Alamar Blue cytotoxicity, N2A cells; assay type: cell-based; conditions: 40 h treatment
Method in brief: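 Cells seeded at 2.0 × 10⁴/well and grown 24 h. Medium switched to DMEM/N-2 for 1 h, then test compound added at a range of concentrations for 40 h. Alamar Blue added and incubated 90 min at 37 °C. Fluorescence read at 590 nm (excitation 560 nm).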

[8] = system: human neuroblastoma (SH-SY5Y) cells; assay: Alamar Blue cytotoxicity, SH-SY5Y cells; assay type: cell-based; conditions: 40 h treatment
Method in brief: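 After seeding at 2.0 × 10⁴/well and 24 h growth, medium changed to MEM/F-12 (1:1)/N-2 for 1 h. Cells exposed 40 h to test compound at varying concentrations. Alamar Blue incubation 90 min at 37 °C, then fluorescence measured at 590 nm with 560 nm excitation.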

Aβ42 peptide, sequence (P05067 672-713 limits assumed): as the sequence (P05067 672-713 limits assumed) above

SMILES | fluorescence response during Aβ42 aggregation (Aβ42 peptide) | maximum emission wavelength in the presence of Aβ aggregates [1] | labeling pattern of Aβ aggregates on brain sections [2] | fluorescence turn-on effect with Aβ aggregates [1] | stoichiometry of Cu(II)-ligand complexation in solution [3] | pKa of the phenol O-H (largest pKa value) [5] | also measured
Cc1ccc2c(c1)sc(-c1ccc(N(C)C)cc1)[n+]2C [ThT, Thioflavin T, reference compound] | minimal fluorescence enhancement from 0–10 h |  |  |  |  |  | 
CN1CCN(C)CCN(Cc2cc(/C=C/C=C/C3=CC(=C(C#N)C#N)c4ccccc4O3)ccc2O)CC1 [DCM-OH-2-MT] |  | 620 nm | bind to the peripheral region of the Aβ aggregates |  |  |  | second emission peak (ESIPT emission) in the presence of Aβ aggregates [1]: 730 nm
CN1CCN(C)CCN(Cc2cc(/C=C/C3=CC(=C(C#N)C#N)c4ccccc4O3)cc(CN3CCN(C)CCN(C)CC3)c2O)CC1 [DCM-OH-1-DT] |  | ~ 650 nm |  | fluorescence enhancement | mixture of 1:1 and 2:1 ligand-to-Cu complexes |  | 
CN1CCN(C)CCN(Cc2cc(/C=C/C=C/C3=CC(=C(C#N)C#N)c4ccccc4O3)cc(CN3CCN(C)CCN(C)CC3)c2O)CC1 [DCM-OH-2-DT] | more significant fluorescence increases at the early stage | about 730 nm | bind to the peripheral region of the Aβ aggregates |  | only the 1:1 ligand-to-Cu complexes | 9.35 | brain NIR fluorescence signal, AD mice vs WT mice ([4]; 7-month-old 5xFAD vs WT, 5-, 15-, 30-min post injection): significantly higher fluorescence signal in AD mice; time to maximum brain fluorescence signal after injection ([4]; jugular vein injection, 7-month-old mice): about 15 min; viscosity sensitivity (x value) [6]: lowest viscosity sensitivity
CN1CCN(C)CCN(Cc2cc(/C=C/C3=CC(=C(C#N)C#N)c4ccccc4O3)ccc2O)CC1 [DCM-OH-1-MT] |  | ~ 650 nm |  | fluorescence enhancement | mixture of 1:1 and 2:1 ligand-to-Cu complexes |  | 
N#CC(C#N)=C1C=C(/C=C/C=C/c2ccc(O)cc2)Oc2ccccc21 [DCM-OH-2] | more significant fluorescence increases at the early stage | 620 nm | binding to the identical core regions of the Aβ aggregates | significant fluorescence turn-on effect |  | 11.73 | cytotoxicity [7]: slightly more toxic than the others; cytotoxicity [8]: slightly more toxic than the others
